This note sets out measurements from PubChem BioAssay AID504383 (The Scripps Research Institute Molecular Screening Center, 2011).

Each structure is given as a SMILES string. “And” between values parts separate entries of the source, which are not always exact repeats. Equal values may be shown once. About 1,200 (48%) of roughly 2,500 compounds were called active.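 The calls were made as follows: active = mean activation above the low control average plus 3 SD, as set in the primary screen (cut at about 12% in these data); inactive = the rest.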 So high a share suggests a set chosen from earlier hits. Some of the results follow. More than one record can exist for a structure, and the calls need not agree.

The test deals with Troponin I, cardiac muscle (Homo sapiens) + Troponin T, cardiac muscle (Homo sapiens) + Troponin C, slow skeletal and cardiac muscles (Homo sapiens) (UniProt P19429+P45379+P63316). Kind of test: calcium sensitizers of cardiac thin filaments – biochemical, IANBD-TnC fluorescence, triplicate, confirmation (AID 504383).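 Also: 0% = DMSO at 0.472 mM calcium and 100% = DMSO at 2.9 mM calcium.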 To be noted: IANBD-labeled cardiac RTF, Ca2+ sensitivity fluorescence; at 7.2 µM; stronger effect = higher value; scaled from EC20 to saturating calcium; tested at EC20 calcium, 0.472 mM. In short, it runs like this: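 Test system: labelled regulated thin filament protein complex. Dosing: single nominal compound dose of 7.2 µM. Benchmarks: EC20 and EC100 calcium wells. Read-out basis: fluorescence gain scaled between EC20 and EC100 calcium controls. Probe or stimulus: submaximal calcium at 0.472 mM (EC20). Technique: fluorescence. Times: 15 min compound exposure, 25 °C.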
For `C[n+]1c2cc(N)ccc2cc2ccc(N)cc21`, the activation was 6.45% (inactive) and 14.5% (active).

In the case of `Cc1cc(NS(C)(=O)=O)c(=O)n(Cc2cccc(F)c2)c1`, the activation was 0.31% (inactive).

Turning to `CC(=O)Nc1ccc2cc3ccc(NC(C)=O)cc3nc2c1`, the activation was 43% (active).

For `COC(=O)C[n+]1cccc2ccccc21`, the activation is 212% (active).

`CC(=O)OCC[N+](C)(C)C`: the activation was 54.7% (active).

With `CCC12OC(=N)C(C#N)(C1C)C(C#N)(C#N)C(c1ccccc1)O2` (configuration not stated), the activation was 2.9% (inactive).

As for `CCOC(=O)CCc1c(C)nc(-n2[nH]c(C)c(CCO)c2=O)[nH]c1=O`, the activation is 6.36% (inactive).

On to `COC(=O)C1C2CC3c4[nH]c5cc(OC)ccc5c4CCN3CC2CC(OC(=O)CC(C)=O)C1OC` (configuration not stated), for which the activation is 7.14% (inactive).

For the compound `COc1cccc(/C=N/c2nc3ccccc3[nH]2)c1O`, the activation is 6.09% (inactive).

With `Cc1ccc(C)c(N2CCN(C(=O)c3cc4ccccn4n3)CC2)c1`, the activation is 21.1% (active).

`CC1=Nc2ccccc2/C1=C/c1nc(-c2ccc(C)s2)oc1O`: the activation is 7.81% (inactive).

As to `CC(Oc1ccc(S(=O)(=O)N2CCCC2)cc1[N+](=O)[O-])C(=O)N(C)c1ccccc1` (configuration not stated), the activation was 6.91% (inactive).

On to `CCN(CC)c1ccc(/C=C2\C(=O)c3ccc(C(=O)O)cc3C2=O)cc1`, for which the activation was 28.1% (active).

For the compound `COc1ccc(-c2nnc(SCC(=O)c3ccc[nH]3)n2-c2ccccc2)cc1`, the activation was 15.9% (active).

Regarding `C=CCNc1nnc(SCC(=O)N2CCCCC2)c2ccccc12`, the activation is 15.7% (active).

As to `CN(C)c1ccc(/C=C(/C#N)C(=O)NCc2ccccc2)o1`, the activation is 12.4% (active).

For the compound `CC1=CC=CN2CC(O)CN=C12` (configuration not stated), the activation is 25.4% (active).

For `O=S(=O)(Nc1nc2ccccc2nc1N1CCN(c2ccccn2)CC1)c1ccc(Cl)cc1`, the activation is 0.27% (inactive).

For the compound `COc1ccc(CCNC(=O)C2CC(c3c(Cl)cccc3Cl)=NO2)cc1` (configuration not stated), the activation was 7.74% (inactive).

On to `CN(C)c1ccc(/C=C2\Oc3ccc(C#Cc4cccc(N)c4)cc3C2=O)cc1`, for which the activation is 4.36% (inactive).

Take `CC(C)(C)NCc1cc(Cl)ccc1OCc1cccs1`: the activation was 47% (active).

For `CCN1CCN(Cc2c(O)ccc3c2O/C(=C\c2ccc(C)cc2)C3=O)CC1`, the activation is 5.39% (inactive).

As to `CC1=Nc2ccccc2/C1=C\c1nc(-c2ccc(C(F)(F)F)cc2)oc1O`, the activation was 7.9% (inactive).

As for `CCCCc1ccc(NC(=O)N2CCNC(=O)C2CC(=O)Nc2ccsc2C(=O)OC)cc1` (configuration not stated), the activation is 5.97% (inactive).

As for `Nc1cnccc1C(=O)O`, the activation was 26% (active).

Turning to `N#C/C(=C/c1ccc(N2CCOCC2)o1)C(=O)NC1CCCCC1`, the activation is -0.07% (inactive).

In the case of `COc1cc(/C=C/C=C2/CC/C(=C/C=C/c3ccc(O)c(OC)c3)C2=O)ccc1O`, the activation is 19.4% (active).

For `Cc1ccccc1-n1c(SCc2c(C)noc2C)nnc1-c1cccnc1`, the activation was 13.8% (active).

In the case of `COc1cc(NC(=O)C2CCCCN2)ccc1OCC(C)C` (configuration not stated), the activation was 15.1% (active).

Consider `CC[C@@]1(O)C(=O)OCc2c1cc1n(c2=O)Cc2cc3c(CN(C)C)c(O)ccc3nc2-1`, for which the activation is 22.4% (active).

As to `CN1C=CC2=C(C#N)C(N)C(C#N)(C#N)[C@H](c3ccccc3)[C@H]2C1` (some centres not stated), the activation is 6.1% (inactive).

Regarding `O=C(NC1CCCCC1)C(c1ccc(F)cc1)N(Cc1ccccc1)C(=O)CN1C(=O)c2ccccc2S1(=O)=O` (configuration not stated), the activation was 165% (active).

With `CCCCOc1[nH]c2nc(-c3ccco3)n(Cc3ccco3)c(=N)c2c1C#N`, the activation is 7.26% (inactive).

Regarding `CC(C)(C)NC(=O)CSc1nnc(-c2ccccn2)n1-c1ccccc1`, the activation is 6.6% (inactive).

Turning to `Cc1cc(C)n2nc(SCC(=O)N(C)Cc3ccccc3)nc2n1`, the activation is -3.59% (inactive).

On to `O=c1[nH]c2ccccc2nc1/C=C/c1ccccc1`, for which the activation is 351% (active).

Take `Cc1ccc(/C=C/C(=O)N2CCN(S(=O)(=O)c3ccc(C)c(C)c3)CC2)o1`: the activation was 17.9% (active).

Turning to `CCn1c(SCC(=O)NNC(=O)c2ccco2)nnc1-c1ccco1`, the activation was -0.46% (inactive).

As to `Cc1ccc(/C=C/C(=O)Nc2cccc3cccnc23)o1`, the activation is 20.6% (active).

For the compound `CC(C)C(=O)c1cc2c(cc1NC(=O)c1ccccc1)OCCO2`, the activation was 3.91% (inactive).

For the compound `CC(C)c1ccc(/C=C2\Oc3c(ccc(O)c3CN3CCN(C)CC3)C2=O)cc1`, the activation was 7.76% (inactive).

On to `NC(=O)c1c(NC(=O)c2ccccc2)sc2c1CCN(Cc1ccccc1)C2`, for which the activation is 105% (active).

Consider `O=C(Cn1c(=O)oc2cc(S(=O)(=O)N3CCCC3)ccc21)N1CCc2ccccc2C1`, for which the activation was 10.4% (inactive).

Regarding `Oc1ccc2ccc3cccc[n+]3c2c1`, the activation was 68.4% (active).

For `CCOC(=O)/C(=C\C=C1/Sc2ccccc2N1CC)C(C)=O`, the activation was 20% (active).

Take `COC(=O)C1(C)NC(c2ccc(C)cc2)C2C(=O)N(c3ccc(F)cc3)C(=O)C21` (configuration not stated): the activation was 17% (active).

For the compound `O=c1[nH]c2ccccc2nc1/C=C(\O)c1cccs1`, the activation is 11.4% (inactive).

For the compound `Cc1ccsc1/C=C/C1=Cc2c(sc(NC(=O)CSc3n[nH]c(N)n3)c2C#N)C(C)(C)C1`, the activation was 6.84% (inactive).

With `O=C(Nc1ccc2c(c1)OCCO2)c1cccc(Cl)c1Cl`, the activation was 77.8% (active).

As to `CCN1C(=O)/C(=C/c2ccc(N3CCCC3)cc2)NC1=S`, the activation is 7.36% (inactive).

For `CN(C)CCNc1ccc2ncn3c4ccc(O)cc4c(=O)c1c23`, the activation is 11.4% (inactive).

In the case of `COC(=O)Cn1cc(/C=C/c2cc[n+](C)cc2)c2ccccc21`, the activation is 16.8% (active).

For the compound `COc1cc(/C=C2\Oc3cc(O)ccc3C2=O)ccc1O`, the activation was -0.13% (inactive).

Consider `CC1CN/C(=C\C(=O)c2ccc(Br)cc2)C(=O)N1` (configuration not stated), for which the activation was 2.08% (inactive).

As for `CN(C)Cc1c(O)ccc2c1O/C(=C\C=C\c1ccccc1)C2=O`, the activation is 6.64% (inactive).

In the case of `O=C(N/N=C/c1ccc([N+](=O)[O-])cc1)c1cc(-c2ccc3c(c2)OCO3)n[nH]1`, the activation was 0.5% (inactive).

On to `O=C(C1=NN(c2ccccc2)C2C(=O)N(c3cccc(Cl)c3)C(=O)C12)c1ccccc1` (configuration not stated), for which the activation is 35.7% (active).

As to `COc1cc2c(cc1[N+](=O)[O-])-c1ccccc1C2`, the activation was 302% (active).

In the case of `CN1CCS/C1=C/C=C1/SC(=S)N(Cc2ccccc2)C1=O`, the activation was 2.39% (inactive).

As to `O=C1S/C(=C\c2ccc(N3CCOCC3)o2)C(=O)N1c1ccccc1`, the activation was 62.9% (active).

As to `Cc1cccc(/C=N/n2c(-c3ccncc3)n[nH]c2=S)c1`, the activation was 39.4% (active).

Take `O=C(O)c1cccc(-c2ccc(/C=N/Nc3ccc([N+](=O)[O-])cc3)o2)c1`: the activation is 12.7% (active).

On to `CCCCC1OC23CCCCC2C(C#N)(C#N)C1(C#N)C(=N)O3` (configuration not stated), for which the activation is 13% (active).

On to `COc1ccc(OC)c(S(=O)(=O)N2CCC(C(=O)NCc3ccccn3)CC2)c1`, for which the activation is 7.51% (inactive).

`CCOc1ccc(C2OC34CCCCC3C(C#N)(C#N)C2(C#N)C(=N)O4)cc1OC` (configuration not stated): the activation is 7.44% (inactive).

With `CCN(CC)Cc1c(O)ccc2c1O/C(=C\C=C\c1ccccc1)C2=O`, the activation is 13.5% (active).

As to `CC1(C)c2[nH]c3ccccc3c2C[C@H]2C(=O)N(Cc3ccc(F)cc3)C(=O)N21`, the activation was 6.36% (inactive).

Regarding `CCOC(=O)/C(=C/C1=CC(=C/N(C)C)/C(=O)O1)C(C)=O`, the activation is 87.4% (active).

Consider `CCN(CC)C(=O)C1CCC(CNS(=O)(=O)c2cccc3cccnc23)CC1` (configuration not stated), for which the activation was 0.91% (inactive).

With `CC(C)CC1C(C#N)=C(N)SC(N)=C1C#N`, the activation is 4.27% (inactive).

For the compound `Cc1nnc(NC(=O)CSc2ncnc3c2cnn3-c2ccccc2C)s1`, the activation is 14% (active).

For the compound `CN1CCc2c(sc3c2C(=O)NC(c2ccco2)N3)C1` (configuration not stated), the activation is 1.53% (inactive).

As for `Cc1ccc(NC(=O)CC2SC3=NCCCN3C2=O)c(C)c1` (configuration not stated), the activation is 9.67% (inactive).

Take `Cc1ccc(C(=O)NN2C(=O)/C(=C/c3cccn3C)SC2=S)cc1`: the activation is 25.1% (active).

For `N=C1/C(=C\c2coc3ccccc3c2=O)C(=O)N=C2SC(c3ccncc3)=NN12`, the activation was 22.9% (active).

As for `Cc1cc2nc3c(=O)n(C4CCCCC4)c(=O)[nH]c3nc2cc1N`, the activation is 17.8% (active).

As to `Cc1ccc(CNC(=O)CC(C)S(=O)(=O)c2ccc3c(c2)NC(=O)CS3)o1` (configuration not stated), the activation was 354% (active).

As to `CSCC(O)Cn1[nH]c(=O)c2cc(Cl)c(Cl)cc2c1=O` (configuration not stated), the activation is 8.73% (inactive).

For `CSC(=NCc1ccco1)NC#N`, the activation was 5.56% (inactive).

For the compound `CCS(=O)(=O)N1Cc2ccccc2CC1C(=O)Nc1ccc(OC)cc1OC` (configuration not stated), the activation is 6.84% (inactive).

Regarding `CC(=O)Nc1cccc(NC(=O)CSc2nnc(Cc3cccn3C)n2CCc2ccccc2)c1`, the activation was 2.51% (inactive).

In the case of `CCCCOC(=O)Nc1nnc(C(C)C)s1`, the activation is 617% (active).

Take `O=C1C=C(NCc2ccco2)CC(c2ccc(Cl)cc2)C1` (configuration not stated): the activation is 4.86% (inactive).

Turning to `CC1CC(C)(C)NC(=S)N1CCCC(=O)Nc1ccccc1F` (configuration not stated), the activation was -0.32% (inactive).

Turning to `O=C1CCC[C@@H]2Cc3nc4ccc(O)cc4cc3[C@@H]3CCN1[C@H]23`, the activation is 3.13% (inactive).

As to `O=C1c2ccccc2-c2onc3c(N4CCN(CCO)CC4)cc(N4CCN(C(=O)c5ccco5)CC4)c1c23`, the activation was 7.32% (inactive).

As to `O=C(OCCN1C(=O)c2cccc3c(N4CCOCC4)ccc(c23)C1=O)c1ccc(Cl)cc1`, the activation was 25.9% (active).

On to `CCOC(=O)Nc1ccc(NCc2ccc(F)cc2)nc1N`, for which the activation is 5.72% (inactive).

Take `CC1CCN(c2ccc3c(c2)S(=O)(=O)c2cccc(C(=O)NCc4cccc(F)c4)c2C3=O)CC1`: the activation is 8.22% (inactive).

For the compound `O=C(Cn1cnc2c(cnn2-c2ccccc2)c1=O)Nc1ccc(S(=O)(=O)N2CCOCC2)cc1`, the activation is 31% (active).

Turning to `O=C(N/N=C/c1ccccc1OC(=O)c1ccc2c(c1)OCO2)c1cccc(F)c1`, the activation is 52.1% (active).

Turning to `CCOc1cccc2c1OC(c1cc(OC)c(OC)c(OC)c1)N1N=C(c3ccc(C)o3)CC21` (configuration not stated), the activation was 11.7% (active).
